# Many of the other results were omitted from the sample, so hits are more common in it than they were.
# CHOP UPR activ = apoptotic UPR (CHOP) activation; CHO-CHOP luciferase reporter, luminescence; percent of tunicamycin response over DMSO baseline; activation, % at 10 µM; 330,000 tested, 0.34% active; AID 449763;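 active = at 10 µM dose, activation of 40% or more, normalized to positive control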;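 note: 100% = tunicamycin at 10 µg/mL and 0% = DMSO alone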
#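 Dosing – one dose, 10 µM in 0.5% DMSO · System – CHO-CHOP cells, stable luciferase reporter of PERK-eIF2a-CHOP signalling · Input – 500 cells/well · Control set – tunicamycin 10 µg/mL final as positive, DMSO-only wells as negative · Timing – 6 h compound treatment, 37 °C · Measure – % activation vs tunicamycin · Technique – luminescence read with Steady-Glo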
# XBP1 UPR activ = adaptive UPR (XBP1) activation. activation, % at 20 µM. 330,000 tested, 0.33% active. CHO-XBP1 luciferase reporter, IRE1-XBP1 UPR activation, luminescence; percent of tunicamycin response, DMSO as zero. AID 463104;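 active = versus positive control, 20 µM dose yields 30% or more activation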;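 note: 100% = tunicamycin at 10 µg/mL and 0% = DMSO only wells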
#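 Material: CHO cell line with stable XBP1 luciferase reporter; buffer or medium: F12 medium containing 10% fetal bovine serum; compound: single point, 20 µM final compound, 1% DMSO; incubation: 6 h treatment, 37 °C; measured by: glow luminescence from Steady-Glo reagent; evaluation: activation, % of tunicamycin; control set: tunicamycin high, DMSO low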
# VLA-4 inh = inhibition in a human VLA-4 binding assay | P13612 | VLA-4 expressing cells, ligand binding flow cytometry | inhibition, % (about 7 µM as worked out from the volumes in the protocol) | 330,000 tested, 0.2% active | AID 2557; in the data active = inhibition above about 50%
# CHOP inh = inhibitors of CHOP induction in ER stress response. CHO-K1 CHOP-promoter luciferase, tunicamycin-induced, 15-18 h. inhibition, % at 10 µM. 220,000 tested, 3.8% active;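 active = compounds that reduced the stress-induced luciferase reporter signal by more than about 70% of percent inhibition, limit read from the data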;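 note: 0% = tunicamycin plus vehicle and 100% = wells without tunicamycin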
# Beta2AR agonist = human beta-2 adrenergic receptor agonism by FAP; AID 504454; Am2.2-beta2AR cells, FAP receptor internalization, flow cytometry; 340,000 tested, 0.43% active; response, % (concentration not given with the values);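 active = response above a set limit, near 3 SD of response in nonfluorescent compounds, cut at about 42% in these data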
# Target sequence (P07550 whole entry, looked up): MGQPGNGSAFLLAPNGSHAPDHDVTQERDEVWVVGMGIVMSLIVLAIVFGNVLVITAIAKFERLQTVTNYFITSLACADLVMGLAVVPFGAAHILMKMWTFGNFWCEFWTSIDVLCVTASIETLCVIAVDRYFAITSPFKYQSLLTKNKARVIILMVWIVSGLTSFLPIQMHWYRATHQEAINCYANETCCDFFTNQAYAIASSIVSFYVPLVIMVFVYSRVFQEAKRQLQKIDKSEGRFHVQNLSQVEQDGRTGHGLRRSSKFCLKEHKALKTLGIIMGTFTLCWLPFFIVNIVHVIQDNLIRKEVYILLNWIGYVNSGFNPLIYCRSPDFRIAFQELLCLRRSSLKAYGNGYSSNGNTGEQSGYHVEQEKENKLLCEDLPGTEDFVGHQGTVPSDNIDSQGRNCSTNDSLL
# * hit, by the source's call; nt = no result shown.
SMILES,CHOP UPR activ,XBP1 UPR activ,VLA-4 inh,CHOP inh,Beta2AR agonist
CCc1cc(=O)[nH]c(SCC(=O)NCc2ccc3c(c2)OCO3)n1,1,1,-13,nt,-8
O=C(/C=C/c1cn(-c2ccccc2)nc1-c1cccnc1)c1ccco1,-1,-5,10,-131,81*
COc1ccc(CNCCC(c2ccc(OC(C)C)cc2)C(C)C)cc1OC (centres undefined),-2,-2,7,52,28
O=C1c2ccccc2C(=O)N1c1nccs1,nt,nt,nt,nt,1
COc1cccc(/C=N/Nc2snc(SC)c2C#N)c1,4,2,-9,81*,26
CCCCCc1cc(=O)oc2c(C(CCN3CCCC(C)C3)c3ccc4c(c3)OCO4)c(OC)cc(OC)c12 (centres undefined),16,0,18,77*,19
CCOC(=O)N1CCN(C(=O)/C(=C/c2ccc(N(C)C)cc2)NC(=O)c2ccccc2)CC1,0,-2,44,nt,-1
Cc1[nH]c2ccccc2c1C1C(c2ccccc2)=NN=C(C(C)C)N1O (centres undefined),-2,-1,-9,72*,7
Cc1ccc(/C=C2/SC(=S)N(CCC(=O)N3CCOCC3)C2=O)cc1,2,1,19,nt,0
Cc1cc(NC(=O)C2CC2)n(-c2nc3ccccc3s2)n1,1,-3,4,10,-2
C[C@H](CO)N1C[C@H](C)[C@@H](CN(C)Cc2ccccc2)Oc2c(NC(=O)C3CC3)cccc2C1=O,1,0,-2,nt,3
COc1ccc(-n2cc(-c3ccccc3)c3c(N4CC(C)OC(C)C4)ncnc32)cc1 (centres undefined),1,3,1,73*,20
O=C(NC1CCCCC1)C(c1cccnc1)N(C(=O)CCl)c1cccc(Cl)c1 (centres undefined),9,-6,8,109*,35
Cc1cc(NC(=O)CSc2nc3ccccc3c(=O)n2Cc2ccc(F)cc2)no1,-1,-1,6,78*,-8
Cc1ccc(C)c(Oc2cc(NC(=O)CCCn3nc(C)c([N+](=O)[O-])c3C)cc([N+](=O)[O-])c2)c1,12,-2,0,80*,0
O=C1/C(=C/N(C(=O)c2ccco2)c2ccc(Br)cc2)Sc2ccccc21,-2,-6,-54,90*,20
CCOc1ccc(C(=O)OCC(=O)N(Cc2ccccc2)Cc2ccccc2)cc1OC,0,1,5,nt,-4
Cc1onc(-c2ccccc2Cl)c1C(=O)Nc1nnc(-c2ccc(Cl)cc2Cl)s1,1,-4,-4,78*,1
CN(C)c1ccc(N/C(N)=N/c2nc(C(F)(F)F)cc(C(F)(F)F)n2)cc1,-1,-1,-6,85*,-8
O=C(C1CC(=O)N(c2ccccc2)C1)N1CCN(c2ccc(F)cc2)CC1 (centres undefined),0,-4,0,nt,2
CC(NC(=O)COC(=O)CN1C(=O)C2CCCCC2C1=O)c1ccccc1 (centres undefined),-2,-1,9,nt,-5
C=C(C)COc1ccc2c3c(c(=O)oc2c1OCC(=C)C)CCC3,2,-1,15,73*,-2
COc1cccc(/C=N/Nc2ccc(C(=O)O)cc2)c1O,-10,-9,-12,101*,3
COC(=O)c1ccc(/C=C(/NC(=O)c2ccccc2)C(=O)N2CCOCC2)cc1,0,0,24,nt,0
O=C(CCc1c[nH]c2ccccc12)OCC(=O)N1CCN(S(=O)(=O)c2ccccc2)CC1,1,-2,-1,nt,-1
SMILES,CHOP UPR activ,XBP1 UPR activ,VLA-4 inh,CHOP inh,Beta2AR agonist
C=C(C)CSc1nc2sc3c(c2c(=O)n1-c1ccccc1)CCN(C)C3,3,0,-10,nt,0
CC(C)(C)OC(=O)NCCCC[C@H](NC(=O)c1nc[nH]c1C(=O)N1CCN(c2ccccc2)CC1)C(=O)OC(C)(C)C,3,-2,-3,22,-4
Cc1nc(Nc2ccc(C(=O)O)cc2)sc1-c1ccccc1,-7,-5,-2,45,1
O=[N+]([O-])c1ccc(O)c(/C=N/Nc2ccc(Cl)nn2)c1,19,5,4,75*,-9
Cc1ccc(OCc2ccc(C(=O)Nc3nc4ccccc4n3Cc3ccccc3)o2)c([N+](=O)[O-])c1,-1,1,-2,88*,-2
Cc1ccc2cc(CCNS(=O)(=O)c3ccc(Br)cc3)c(=O)[nH]c2c1C,-1,-4,-14,nt,55*
CCC(=Cc1ccccc1OC)c1ccncc1,nt,nt,nt,nt,-6
CCc1nc(N2CCCC(C)C2)c2oc3ccccc3c2n1 (centres undefined),-2,0,-1,72*,-8

# Screens from PubChem BioAssay.
